We go through twelve molecules from paper PMC3329623 (The Biochemical journal, 2009).

Read-outs that look alike come from different tables or passages of the source. Bridge positions count the residues as written; N and C are the ends. Ends that are not written are not given here.

In general, Kd refers to the equilibrium constant for the complex coming apart. Higher therefore signals weaker binding.

Experiment [1] deals with zfα5(huW1-4)β1-1 blade swap integrin (human | zebrafish) (UniProt P08648). The experiment can be described thus: ELISA. In general terms: An ELISA detects its analyte on a solid surface through an enzyme-linked reagent.
In experiment [2] the target is triple loop swap zfα5β1-1 integrin (KEDTPH to EKEPL, RGRK to SWAA and RKEIRF to ASSIY) (zebrafish). The experiment can be described thus: ELISA.
The target of experiment [3] is zfα5(SWAA)β1-1 loop swap integrin (D3-A3 loop RGRK to SWAA) (zebrafish). The experiment can be described thus: ELISA.
For experiment [4], the target named is zebrafish α5β1-1-Fc recombinant soluble integrin (zebrafish). The experiment can be described thus: ELISA.
In experiment [5] the target is zfα5(EPEK)β1-1 loop swap integrin (B2-C2 loop KEDTPH to EKEPL) (zebrafish). The experiment can be described thus: ELISA.
The target in experiment [6] is zfα5β1-1(Y204A) (zebrafish). The experiment can be described thus: ELISA.
Experiment [7] concerns the target zfα5(ASSIY)β1-1 loop swap integrin (D4-A4 loop RKEIRF to ASSIY) (zebrafish). The experiment can be described thus: ELISA.
Experiment [8] addresses zfα5β1-1(D225A) (zebrafish). As to the kind of experiment: ELISA.
The target of experiment [9] is zfα5β1-1(L206A) (zebrafish). The experiment can be described thus: ELISA.
In experiment [10] the test system is zfα5β1-1, zfα5β1-2 and zfα5huβ1. As to the kind of experiment: inhibition of 70K binding to zebrafish α5 integrins. Conditions: specificity control / antagonist test; 1 mM Mn2+. An outline of the steps:
(§1)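 Receptors were Fc-fused α5β1 headpiece integrins expressed transiently in CHO-L761h cells and captured from supernatant on goat anti-human Fc. Binding of the biotinylated fibronectin fragment (2–3 nM) was run with 1 mM Mn2+ at room temperature. Peptide inhibitor was tested at 0.1–100 μg/ml and small-molecule inhibitor at 0.1–300 nM, both serially diluted. BSA-well background was subtracted; four replicate wells; at least three experiments.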

The subject of experiment [11] is huα5β1-1, huα5β1-2 and huα5huβ1. As to the kind of experiment: inhibition of 50K binding to human α5 integrins. Further details: species or system human α5 / zebrafish or human β1. The settings on record: 1 mM Mn2+. An outline of the steps:
as §1

In experiment [12] the test system is α5β1. The settings on record: cited from earlier work; for affinity for α5β1: phage display peptides.
The subject of experiment [13] is huα5β1-1. As to the kind of experiment: inhibition of 50K binding to huα5β1-1. The settings on record: control experiments. More on the design: species or system human α5 / zebrafish β1-1.
Experiment [14] addresses huα5β1-1 (UniProt P08648+Q3YAA1). As to the kind of experiment: Solid-phase inhibition of biotinylated 50K human fibronectin fragment. Type of experiment: biochemical. Conditions: read-out: Apparent KI values (nM), JSM6427, 50K; SD, n = 3. The gist of the method:
(§2)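 Fc-fused soluble integrin (full α5 ectodomain plus β1 headpiece: PSI, hybrid, βI) from CHO-L761h supernatants 6 days after transient co-transfection, captured on anti-human Fc. Biotinylated fibronectin fragment (E. coli-made human 3Fn6-10 or FLAG-purified zebrafish 70K from 293-EBNA cells) at 2–3 nM, 1 mM Mn2+, room temperature. Inhibitor 0.1–300 nM, serially diluted. Four replicate wells, BSA background subtracted. Curves fitted by simulated annealing. KI = IC50/(1+[ligand]/KD).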

The target in experiment [15] is Triple swap (Danio rerio, UniProt A0ACM8Q6M2+Q3YAA1, K151E/E152K/D153E/DEL154/H156L/R184S/G185W/R186A/K187A/R250A/K251S/E252S/DEL254/F255Y/S520N). As to the kind of experiment: Solid-phase inhibition of biotinylated 70K zebrafish fibronectin-1 fragment. Type of experiment: biochemical. Conditions: read-out: Apparent KI values (nM), JSM6427, 70K; SD, n = 3. The gist of the method: as §2

Experiment [16] has as its target zfα5(SGAA)β1-1 (Danio rerio, UniProt A0ACM8Q6M2+Q3YAA1, R184S/R186A/K187A/S520N). The experiment is classed as biochemical. The settings on record: read-out: apparent KI values for JSM6427 (Figure 6 legend); SD, n = 3. The gist of the method:
as §2

Experiment [17] has as its target T1, zfα5(SWAA)β1-1 (Danio rerio, UniProt A0ACM8Q6M2+Q3YAA1, R184S/G185W/R186A/K187A/S520N). The experiment is classed as biochemical. The settings on record: read-out: apparent KI values for JSM6427 (Figure 6 legend); SD, n = 3. An outline of the steps:
as §2

In experiment [18] the target is T1, zfα5(SWAA)β1-1. The experiment can be described thus: Solid-phase inhibition of biotinylated 70K zebrafish fibronectin-1 fragment. The experiment is classed as biochemical. The settings on record: read-out: Apparent KI values (nM), JSM6427, 70K; SD, n = 3. An outline of the steps:
as §2

The subject of experiment [19] is human α5 with Ile-210 (equivalent of Leu-206) mutated to alanine. The settings on record: cited from earlier work.
The subject of experiment [20] is human α5 with Tyr-208 (equivalent of Tyr-204) mutated to alanine. Conditions: cited from earlier work.
In experiment [21] the target is triple loop swap zfα5β1-1 integrin (KEDTPH to EKEPL, RGRK to SWAA and RKEIRF to ASSIY) (zebrafish). As to the kind of experiment: ELISA. This is another data set of the same source.
For experiment [22], the target named is zfα5(SWAA)β1-1 loop swap integrin (D3-A3 loop RGRK to SWAA) (zebrafish). As to the kind of experiment: ELISA. The source holds these as a separate data set.
Experiment [23] deals with zfα5(huW1-4)β1-1 blade swap integrin (human | zebrafish) (UniProt P08648). The experiment can be described thus: ELISA. The source holds these as a separate data set.
Experiment [24] deals with human α5 / zebrafish β1-1-Fc recombinant soluble integrin (human | zebrafish, UniProt P08648;Q3YAA1). The experiment can be described thus: ELISA.

“50 kDa cell binding domain of human fibronectin (3Fn6-10) (domain or fragment)” displayed a Kd in [1] of 1.3 nM. This counts as single-digit nanomolar.
On to “70 kDa cell binding fragment of zebrafish fibronectin-1 (3Fn6-10 including the EIIIB domain) (domain or fragment)”, for which the dissociation constant (Kd) in experiment [2] came out at 5.8 nM; in experiment [3] it was 1.7 nM; in [5], 4.6 nM; in experiment [6], 79 nM; in experiment [7] it was 8.3 nM; in experiment [8], 42 nM. Also, the values for the Kd in experiment [1] and in experiment [9] were 14 nM and 106 nM, respectively. Moreover, the fold higher affinity than for zfα5β1-2 in [4] amounted to 3 fold.
With `O=C(O)CN(CCN(CC(=O)O)CC(=O)O)CC(=O)O` [EDTA], the “inhibition of 70K binding to zebrafish α5 integrins” value in [10] is recorded as “could be inhibited”. For the same molecule, the “inhibition of 50K binding to human α5 integrins” value in experiment [11] is listed as “fully inhibited”.
In the case of “CRGDGFC (disulfide 1-7 (inferred)) [CRGDGFC]”, the “affinity for α5β1” value in experiment [12] is on record as “high affinity”.
On to “CRGDGWC (disulfide 1-7 (inferred)) [CRGDGWC]”, for which the “affinity for α5β1” value in experiment [12] is reported as “high affinity”.
On to “GACRRETADACGA (disulfide 3-11 (inferred))”, for which the “inhibition of 50K binding to huα5β1-1” value in experiment [13] is “ineffective”.
“GCRGDSPCG (disulfide 2-8 (inferred)) [cyclic RGD peptide]”: in [10], the “inhibition of 70K binding to zebrafish α5 integrins” value is reported as “could be inhibited”. The “inhibition of 50K binding to human α5 integrins” value in [11] was “fully inhibited”.
JSM6427: the Ki in [14] is 0.65 ± 0.15 nM; in experiment [15], 1.21 ± 0.04 nM; in [16], 25 nM; in [17], 4.2 nM; in experiment [18] it was 7.2 ± 2.4 nM.
Consider RGDGW, for which the “specificity/selectivity for human α5β1” value in experiment [12] (Trp-157 in the D3-A3 loop involved) was “human α5β1-specific and α5β1-selective”.
Turning to fibronectin, the “reduction of affinity of fibronectin binding, human α5 Ile mutated to alanine” value in experiment [19] is listed as 200 fold. Besides, in [20], the “reduction of affinity of fibronectin binding, human α5 Tyr mutated to alanine” value is recorded as 5 fold.
On to GACRRETAWACGA (disulfide 3-11 (inferred)) [cyclic peptide …], for which the values for the Ki in experiment [21], in experiment [22] and in experiment [23] were 76 nM, 126 nM and 31 nM, respectively.
Regarding GACRRETAWACGA (disulfide 3-11 (inferred)) [cyclic peptide GACRRETAWACGA], the Ki in [24] was 47 nM.
